Activity calls are given as the source filed them. The rule behind the calls is not given here.
Experiments:
Rattus norvegicus [1] = assay: Antiinflammatory activity in albino Wistar rat assessed as inhibition of carrageenan-induced hind paw edema at 0.05 mmol/kg, po administered 1 hr prior to carrageenan challenge measured after 5 hrs by plethysmometric analysis relative to control; format: functional
Outline: (§1)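 Oedema raised by s.c. injection of 0.1 ml of freshly prepared 1% carrageenan in saline into the right hind paw. Test agents given orally at 0.05 mmol/kg, 1 h before carrageenan; saline vehicle control. Paw volume read by plethysmometer at 3 h and 5 h.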

Rattus norvegicus [2] = assay: Antiinflammatory activity in albino Wistar rat assessed as inhibition of carrageenan-induced hind paw edema at 0.05 mmol/kg, po administered 1 hr prior to carrageenan challenge measured after 3 hrs by plethysmometric analysis relative to control; format: functional; outline: as §1
Rattus norvegicus [3] = assay: Antinociceptive activity in albino Wistar rat assessed as thermal-stimulus induced tail flick latency at 0.05 mmol/kg, po after 120 mins (reference value: 2.38 +/- 0.11 mins); format: functional
[4] = Antiinflammatory activity in macrophages (unknown origin) assessed as inhibition of TNF-alpha secretion incubated for 2 hrs by ELISA relative to control; format: functional, Macrophage
Outline: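 Macrophages grown in RPMI 1640 with 10% FBS, glutamine and penicillin/streptomycin, plated at 2 × 10^6 cells/mL. Pre-treated with cytochalasin D (2.5 µM per 10^6 cells) for 30 min, kept on throughout. Cells exposed to varying compound concentrations. TNF-α in supernatants measured by sandwich ELISA with TMB read at 450 nm, quantified against the kit standard.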

Rattus norvegicus [5] = assay: Ulcerogenicity in albino Wistar rat assessed as gastric surface epithelial damage at 0.15 mmol/kg, po by hematoxylin and eosin staining-based assay; format: toxicity, organism-based, Stomach; conditions: in vivo
Rattus norvegicus [6] = assay: Antinociceptive activity in albino Wistar rat assessed as thermal-stimulus induced tail flick latency at 0.05 mmol/kg, po after 30 mins (reference value: 2.22 +/- 0.20 mins); format: functional
Rattus norvegicus [7] = assay: Ulcerogenicity in albino Wistar rat assessed as gastric deep mucosal damage at 0.15 mmol/kg, po by hematoxylin and eosin staining-based assay; format: toxicity, organism-based, Stomach; conditions: in vivo
Rattus norvegicus [8] = assay: Antinociceptive activity in albino Wistar rat assessed as thermal-stimulus induced tail flick latency at 0.05 mmol/kg, po after 60 mins (reference value: 2.54 +/- 0.05 mins); format: functional
Rattus norvegicus [9] = assay: Ulcerogenicity in albino Wistar rat assessed as gastric muscular layer damage at 0.15 mmol/kg, po by hematoxylin and eosin staining-based assay; format: toxicity, organism-based, Stomach; conditions: in vivo
Rattus norvegicus [10] = assay: Ulcerogenicity in albino Wistar rat assessed as gastric superficial mucosal damage at 0.15 mmol/kg, po by hematoxylin and eosin staining-based assay; format: toxicity, organism-based, Stomach; conditions: in vivo
Mus musculus = assay: Antinociceptive activity in mouse assessed as inhibition of acetic acid-induced writhing at 0.05 mmol/kg, po administered 30 mins prior to acetic acid-challenge measured after 20 mins relative to control; format: functional
Outline: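 Writhing in mice by the Koster method. Six animals per group, compound given orally at 0.05 mmol/kg 30 min before i.p. 0.6% (v/v) acetic acid (80 mg/kg). Total writhes counted over 20 min after acetic acid injection.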

Homo sapiens = species: Homo sapiens; assay: Selectivity index, ratio of IC50 for COX1 (unknown origin) to IC50 for human recombinant COX2
[11] = target: Prostaglandin G/H synthase 1 (Homo sapiens, UniProt P23219); assay: Inhibition of COX1 (unknown origin)
[12] = target: T1, Prostaglandin G/H synthase 2 (Homo sapiens, UniProt P35354); assay: Inhibition of human recombinant COX2 expressed in insect cell expression system using TMPD and arachidonic acid as substrate incubated for 1 min prior to substrate addition by spectrophotometry
T1 sequence (P35354 whole entry): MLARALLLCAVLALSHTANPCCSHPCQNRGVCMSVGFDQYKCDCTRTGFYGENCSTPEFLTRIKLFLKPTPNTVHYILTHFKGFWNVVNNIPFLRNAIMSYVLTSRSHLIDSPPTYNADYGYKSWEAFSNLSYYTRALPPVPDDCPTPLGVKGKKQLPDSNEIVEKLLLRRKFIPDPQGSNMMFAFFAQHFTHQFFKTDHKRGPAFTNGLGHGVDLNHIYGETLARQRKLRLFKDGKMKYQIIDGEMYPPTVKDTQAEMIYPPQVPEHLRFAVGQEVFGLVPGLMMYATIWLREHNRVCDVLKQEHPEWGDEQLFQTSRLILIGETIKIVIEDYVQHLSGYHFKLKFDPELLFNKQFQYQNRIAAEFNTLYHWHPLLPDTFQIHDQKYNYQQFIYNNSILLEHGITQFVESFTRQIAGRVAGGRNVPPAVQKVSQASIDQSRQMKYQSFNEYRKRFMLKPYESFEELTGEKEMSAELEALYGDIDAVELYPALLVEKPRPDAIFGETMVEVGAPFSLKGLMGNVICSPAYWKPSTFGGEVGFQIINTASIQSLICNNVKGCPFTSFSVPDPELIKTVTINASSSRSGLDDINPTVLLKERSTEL

Rattus norvegicus [13] = assay: Antiinflammatory activity in albino Wistar rat assessed as inhibition of carrageenan-induced hind paw edema at 0.05 mmol/kg, po administered 1 hr prior to carrageenan challenge by plethysmometric analysis; format: functional, organism-based; conditions: TDE = time-dependent effect; outline: as §1

Prostaglandin G/H synthase 1, sequence (P23219 whole entry): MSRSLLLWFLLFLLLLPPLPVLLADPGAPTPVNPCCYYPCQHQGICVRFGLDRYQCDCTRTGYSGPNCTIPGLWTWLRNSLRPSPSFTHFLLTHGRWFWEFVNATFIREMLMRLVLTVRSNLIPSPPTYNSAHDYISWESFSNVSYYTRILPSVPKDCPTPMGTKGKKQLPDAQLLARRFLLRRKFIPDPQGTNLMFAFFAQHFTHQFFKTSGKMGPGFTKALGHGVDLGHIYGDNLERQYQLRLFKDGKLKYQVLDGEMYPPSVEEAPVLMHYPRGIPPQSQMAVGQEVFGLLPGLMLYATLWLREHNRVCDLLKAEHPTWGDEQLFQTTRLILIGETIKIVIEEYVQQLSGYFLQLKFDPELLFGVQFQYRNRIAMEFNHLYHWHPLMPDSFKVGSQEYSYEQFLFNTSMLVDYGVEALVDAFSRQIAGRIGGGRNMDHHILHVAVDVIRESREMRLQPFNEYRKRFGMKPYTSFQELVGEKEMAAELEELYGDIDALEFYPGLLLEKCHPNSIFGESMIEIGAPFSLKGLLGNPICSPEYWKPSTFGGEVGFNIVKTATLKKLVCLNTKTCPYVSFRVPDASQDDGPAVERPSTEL

For `O=c1oc2ccccc2n1Cc1cn(-c2cccnc2)nn1`, the inhibition (Rattus norvegicus [1]) was “Active” and the inhibition (Rattus norvegicus [2]) was “Active”.
For `COc1ccc2c(c1)c(CC(=O)O)c(C)n2C(=O)c1ccc(Cl)cc1` [INDOMETHACIN], the Time (Rattus norvegicus [3]) was 3.54 min, the “inhibition (INH)” value [4] was 64.01% and the inhibition in vivo at 50 µmol/kg (Rattus norvegicus [1]) was 82.2%. The Activity (Rattus norvegicus [5]) was “Toxic”, the Time (Rattus norvegicus [6]) was 3.12 min and the Activity (Rattus norvegicus [7]) was “Toxic”. The Time (Rattus norvegicus [8]) was 3.68 min, the Activity (Rattus norvegicus [9]) was “Toxic” and the Activity (Rattus norvegicus [10]) was “Toxic”. The inhibition in vivo at 50 µmol/kg (Rattus norvegicus [2]) was 79.1% and the inhibition in vivo at 50 µmol/kg (Mus musculus) was 44.7%.
With `COc1ccc(-n2cc(Cn3c(=O)oc4ccccc43)nn2)cc1` the inhibition (Rattus norvegicus [1]) was “Active” and the inhibition (Rattus norvegicus [2]) was “Active”.
`Cc1ccc2c(c1)oc(=O)n2Cc1cn(-c2ccc(F)cc2)nn1` gave a Ratio IC50 (Homo sapiens) of 72.8, a Time (Rattus norvegicus [3]) of 3.36 min and an IC50 [11] of 175 µM. The IC50 [12] was 2.4 µM, the inhibition in vivo at 50 µmol/kg (Rattus norvegicus [1]) was 80.6% and the Activity (Rattus norvegicus [5]) was “Non-toxic”. The Time (Rattus norvegicus [6]) was 3.1 min, the Activity (Rattus norvegicus [7]) was “Non-toxic” and the Time (Rattus norvegicus [8]) was 3.24 min. For the same compound, the Activity (Rattus norvegicus [9]) was “Non-toxic”, the Activity (Rattus norvegicus [10]) was “Non-toxic” and the inhibition in vivo at 50 µmol/kg (Rattus norvegicus [2]) was 81.4%.
With `O=c1oc2ccccc2n1Cc1cn(-c2cccc([N+](=O)[O-])c2)nn1` the inhibition (Rattus norvegicus [1]) was “inactive” and the inhibition (Rattus norvegicus [2]) was “inactive”.
In the case of `CCOc1ccc(-n2cc(Cn3c(=O)oc4ccccc43)nn2)cc1`, the inhibition (Rattus norvegicus [1]) is reported as “Active” and the inhibition (Rattus norvegicus [2]) is reported as “Active”.
For `Cc1ccc2c(c1)oc(=O)n2Cc1cn(-c2ccccc2Cl)nn1`, the inhibition (Rattus norvegicus [13]) was “tde”, the Ratio IC50 (Homo sapiens) was 57.6 and the Time (Rattus norvegicus [3]) was 2.56 min. It also gave an IC50 [11] of 207 µM, an IC50 [12] of 3.6 µM and an inhibition in vivo at 50 µmol/kg (Rattus norvegicus [1]) of 72.9%. For the same compound, the Activity (Rattus norvegicus [5]) was “Non-toxic”, the Time (Rattus norvegicus [6]) was 2.18 min and the Activity (Rattus norvegicus [7]) was “Non-toxic”. For the same compound, the Time (Rattus norvegicus [8]) was 2.44 min, the Activity (Rattus norvegicus [9]) was “Non-toxic” and the Activity (Rattus norvegicus [10]) was “Non-toxic”. For the same compound, the inhibition in vivo at 50 µmol/kg (Rattus norvegicus [2]) was 71.8%.
Work on `O=c1oc2ccc(Cl)cc2n1Cc1cn(-c2ccccc2F)nn1` yielded a Ratio IC50 (Homo sapiens) of 44.6, a Time (Rattus norvegicus [3]) of 2.64 min and an IC50 [11] of 138 µM. The IC50 [12] was 3.1 µM, the Activity (Rattus norvegicus [5]) was “Non-toxic” and the Time (Rattus norvegicus [6]) was 2.88 min. For the same compound, the Activity (Rattus norvegicus [7]) was “Non-toxic”, the Time (Rattus norvegicus [8]) was 2.78 min and the Activity (Rattus norvegicus [9]) was “Non-toxic”. For the same compound, the Activity (Rattus norvegicus [10]) was “Non-toxic”.
`O=c1oc2ccc(Cl)cc2n1Cc1cn(-c2ccc(Cl)cc2)nn1` gave a Ratio IC50 (Homo sapiens) of 41.2, an IC50 [11] of 111 µM and an IC50 [12] of 2.7 µM. The inhibition in vivo at 50 µmol/kg (Rattus norvegicus [1]) was 65.1%, the Activity (Rattus norvegicus [5]) was “Non-toxic” and the Activity (Rattus norvegicus [7]) was “Non-toxic”. For the same compound, the Activity (Rattus norvegicus [9]) was “Non-toxic”, the Activity (Rattus norvegicus [10]) was “Non-toxic” and the inhibition in vivo at 50 µmol/kg (Rattus norvegicus [2]) was 67.4%.
Compound `Cc1ccc2c(c1)oc(=O)n2Cc1cn(-c2ccc(Cl)cc2)nn1` has a Ratio IC50 (Homo sapiens) of 69.5, a Time (Rattus norvegicus [3]) of 3.34 min and an IC50 [11] of 389 µM. The IC50 [12] was 5.6 µM, the inhibition in vivo at 50 µmol/kg (Rattus norvegicus [1]) was 76.7% and the Activity (Rattus norvegicus [5]) was “Non-toxic”. For the same compound, the Time (Rattus norvegicus [6]) was 3.08 min, the Activity (Rattus norvegicus [7]) was “Non-toxic” and the Time (Rattus norvegicus [8]) was 3.22 min. The Activity (Rattus norvegicus [9]) was “Non-toxic”, the Activity (Rattus norvegicus [10]) was “Non-toxic” and the inhibition in vivo at 50 µmol/kg (Rattus norvegicus [2]) was 74%.
For `Cc1ccc2oc(=O)n(Cc3cn(-c4ccc(Br)cc4)nn3)c2c1`, the inhibition (Rattus norvegicus [13]) was “tde”, the Ratio IC50 (Homo sapiens) was 67.7 and the Time (Rattus norvegicus [3]) was 2.88 min. For the same compound, the IC50 [11] was 188 µM, the “inhibition (INH)” value [4] was 50.95% and the IC50 [12] was 2.78 µM. For the same compound, the inhibition in vivo at 50 µmol/kg (Rattus norvegicus [1]) was 74.8%, the Activity (Rattus norvegicus [5]) was “Non-toxic” and the Time (Rattus norvegicus [6]) was 2.62 min. The Activity (Rattus norvegicus [7]) was “Non-toxic”, the Time (Rattus norvegicus [8]) was 2.74 min and the Activity (Rattus norvegicus [9]) was “Non-toxic”. The Activity (Rattus norvegicus [10]) was “Non-toxic”, the inhibition in vivo at 50 µmol/kg (Rattus norvegicus [2]) was 73.2% and the inhibition in vivo at 50 µmol/kg (Mus musculus) was 41.8%.
